Measurements pooled from the literature.
Compare with care: the assays were run in different laboratories.
Target: Aurora kinase A (AURKA, Homo sapiens, UniProt O14965)
One construct used (O14965 1-403): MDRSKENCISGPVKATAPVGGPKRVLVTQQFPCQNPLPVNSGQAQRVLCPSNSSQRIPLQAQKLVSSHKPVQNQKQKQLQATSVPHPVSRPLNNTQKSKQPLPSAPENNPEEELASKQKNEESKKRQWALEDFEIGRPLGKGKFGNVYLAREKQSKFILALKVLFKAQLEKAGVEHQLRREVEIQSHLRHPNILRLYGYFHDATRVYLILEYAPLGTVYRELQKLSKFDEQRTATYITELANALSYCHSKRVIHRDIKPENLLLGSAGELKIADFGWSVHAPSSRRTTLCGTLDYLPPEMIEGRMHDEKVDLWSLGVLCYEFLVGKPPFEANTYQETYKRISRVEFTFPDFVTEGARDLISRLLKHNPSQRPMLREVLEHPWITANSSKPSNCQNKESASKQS

| SMILES | assay | system | conditions | endpoint | result |
| --- | --- | --- | --- | --- | --- |
| O=C1NC(=O)c2cc(Nc3ccc(F)cc3)c(Nc3ccc(F)cc3)cc21 | cell-free assay | – | 0.5 µM | remaining signal | 92.7% |
| CC(C)(C)c1nc(-c2cccc(NS(=O)(=O)c3c(F)cccc3F)c2F)c(-c2ccnc(N)n2)s1 | enzyme activity, inhibitor, radiometric | – | 1 µM | remaining activity | 102% |
| COc1cc(Nc2cnc(C#N)c(O[C@H](C)CN(C)C)n2)ncc1-c1cnn(C)c1 | enzyme activity, inhibitor, radiometric | – | 1 µM | remaining activity | 84% |
| CS(=O)(=O)c1cc(C2(NC(=O)c3cncc4c3cnn4-c3ccc(F)cc3)CC2)ccn1 | cell-free assay, competition with immobilised ligand | – | 1 µM | remaining binding | 89% |
| COc1cc2ncnc(Nc3ccc(Oc4ccccc4)cc3C)c2cc1OC | enzyme activity, inhibitor | – | 1 µM | inhibition | 8% |
| Cc1[nH]c(/C=C2\C(=O)Nc3ccc(F)cc32)c(C)c1C(=O)N[C@H]1CCN(C(=O)N(C)C)C1 | enzyme activity, inhibitor | – | 0.1 µM | remaining activity | 82% |
| CCN(CC)CCNC(=O)c1c(C)[nH]c(/C=C2\C(=O)Nc3ccc(F)cc32)c1C | enzyme activity, inhibitor | – | 0.3 µM | inhibition | 28% |
| CS(=O)(=O)N1CCCC(NC(=O)[C@H](CCC2CCCCC2)NC(=O)c2ccc(CNC(=O)c3cnc4ccccn34)cc2)C1 (some centres unmarked) | cell-free assay, competition with immobilised ligand | – | 0.1 µM | remaining binding | 100% |
| CC/C(=N\NC(=O)NCc1cccc(O)c1)c1ccc(O)c(C)c1O | enzyme activity, inhibitor | – | 0.1 µM | inhibition | 5.9% |
| CCN(CC)CCNC(=O)c1c(C)[nH]c(/C=C2\C(=O)Nc3ccc(F)cc32)c1C | enzyme activity, inhibitor | – | 1 µM | remaining activity | 43% |
| CSc1nc(C)c(-c2ccnc(Nc3ccc(N4CCOCC4)cc3)c2)[nH]1 | enzyme activity, inhibitor | – | 10 µM | inhibition | 40.6% |
| CC(C)(O)[C@H]1CC[C@H](Nc2ccc3ncc(-c4cccc(C(F)(F)F)c4)n3n2)CC1 | enzyme activity, inhibitor | – | 1 µM | remaining activity | 96.1% |
| Cn1c(=O)n(-c2ccc(C(C)(C)C#N)cc2)c2c3cc(-c4cnc5ccccc5c4)ccc3ncc21 | enzyme activity, inhibitor | – | 10 µM | remaining activity | 104% |
| CNc1cc(Oc2cc(C(=O)Nc3cc(N4CCN(C)CC4)cc(C(F)(F)F)c3)ccc2C)ncn1 | target engagement in cells, inhibitor, chemoproteomics | Huh-7 | 1 µM | inhibition | -45.4% |
| O=C(Nc1cnn(-c2csc(C(=O)NC3COC3)c2)c1)Nc1ccccc1Cl | enzyme activity, inhibitor | – | 5 µM | remaining activity | 105% |
| Cc1c(NC(=O)c2cc(C(N)=O)nc3cc(F)ccc23)c(C(F)(F)F)nn1Cc1ccc(C#N)cc1 | cell-free assay, competition with immobilised ligand | – | 1 µM | remaining binding | 89% |

| SMILES | assay | system | conditions | endpoint | result |
| --- | --- | --- | --- | --- | --- |
| O=C(CSc1nc2nccnc2c(=O)n1CCc1ccccc1)Nc1nccs1 | enzyme activity, inhibitor | – | 10 µM | inhibition | 1% |
| O=C(Nc1cnn(-c2csc(C(=O)NC3COC3)c2)c1)Nc1c(F)cccc1Cl | enzyme activity, inhibitor | – | 5 µM | remaining activity | 83.1% |
| CC(C)(O)c1cncc(-c2nc3ccc(F)cc3n2C2CC2)c1 | cell-free assay, competition with immobilised ligand | – | 1 µM | remaining binding | 94% |
| Cc1ccc(C(=O)NCc2ccsc2)cc1C#Cc1cn(C(C)C)c2ncnc(N)c12 | enzyme activity, inhibitor | – | 1 µM | activity vs control | 50% |
| COc1cc(Cl)c(C(=O)N[C@@H](CN[C@H]2CC[C@@H](N)CC2)Cc2ccc(C#N)cc2)cc1-c1ccc(CN[C@H](C)c2ccc(C)cc2)o1 | enzyme activity, inhibitor | – | 1 µM | remaining activity | 98% |
| N#CCCc1ccc2c(c1)-c1[nH]c3ccc([N+](=O)[O-])cc3c1CC(=O)N2 | cell-free assay | – | 0.5 µM | remaining signal | 78.7% |
| Cc1cnc(NC2CCOCC2)nc1-n1cnc(C(=O)NC(CN)c2cc(F)cc(Cl)c2)c1 (centres unmarked) | enzyme activity, inhibitor, radiometric | – | 1 µM | remaining activity | 48% |
| CNC(=O)Nc1ccc2c(c1)CC[C@@]21OC(=O)N(CC(=O)N(Cc2ccc(F)cc2)[C@@H](C)C(F)(F)F)C1=O | cell-free assay, competition with immobilised ligand | – | 1 µM | remaining binding | 80% |
| CNC(=O)c1cc(Oc2ccc(NC(=O)Nc3ccc(Cl)c(C(F)(F)F)c3)cc2)ccn1 | enzyme activity, inhibitor | – | 0.3 µM | inhibition | 16% |
| CCCOc1ccc(OC)c(F)c1C(=O)c1ccc(C(=O)N[C@@H]2CNC[C@H]2NC(=O)c2ccc3[nH]ncc3c2)cc1 | enzyme activity, inhibitor | – | 10 µM | remaining activity | 33% |
| COc1cc(-c2cn(C3CCc4c(F)cccc4N(CC(F)(F)F)C3=O)nn2)ccc1-n1cnc(C)c1 (centres unmarked) | cell-free assay, competition with immobilised ligand | – | 1 µM | remaining binding | 100% |
| Cc1ccc(Nc2nccc(N(C)c3ccc4c(C)n(C)nc4c3)n2)cc1S(N)(=O)=O | enzyme activity, inhibitor | – | 0.3 µM | inhibition | 73% |
| C[C@@H]1CN(c2cc(-c3n[nH]c4ccc(OC5(C)CC5)cc34)ncn2)C[C@H](C)O1 | cell-free assay, competition with immobilised ligand | – | 0.1 µM | remaining binding | 94% |
| COc1cc(/C=C/C(=O)CC(=O)/C=C/c2ccc(O)c(OC)c2)ccc1O | enzyme activity, inhibitor | – | 1 µM | activity vs control | 85% |
| O=C(Nc1cnc(Oc2ccc(F)cc2)nc1)N1CCc2ncccc2[C@@H]1c1ccc(F)cc1 | cell-free assay, competition with immobilised ligand | – | 1 µM | remaining binding | 100% |
| O=C1Nc2ccc(Cl)cc2C1=Cc1cc(Cl)c(O)c(Cl)c1 | cell-free assay | – | 0.5 µM | remaining signal | 64.2% |
